Test results taken from ChEMBL document CHEMBL1629656, “Oritavancin kills stationary-phase and biofilm Staphylococcus aureus cells in vitro” (Antimicrob Agents Chemother, 2009).
≈ marks a conversion by molar mass, not a printed value. Calls of active or inactive are those of the source. No cut-off for these calls is given here.

What was measured:
Staphylococcus aureus [1] = assay: Bactericidal activity against stationary-phase vancomycin-resistant Staphylococcus aureus isolate VRS5 after 24 hrs by time kill analysis; format: functional, organism-based
How it was run: (§1)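 Overnight stationary-phase cultures inoculated at ~10^7 CFU/ml into strain-matched spent CAMHB (pH 7.0, filter-sterilized). Oritavancin was kept at 0.002% polysorbate 80; daptomycin wells had 50 μg/ml CaCl2. Incubation at 37°C, 225 rpm. Samples were charcoal-quenched (25 mg/ml) before plating; points are means of duplicates. Bactericidal means ≥3-log drop at 24 h versus inoculum. ≥3 repeats.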

Staphylococcus aureus [2] = assay: Bactericidal activity against stationary-phase methicillin-resistant Staphylococcus aureus ATCC 33591 grown on nutrient-depleted CAMHB medium assessed as reduction in bacterial count at 0.5 ug/ml after 24 hrs by time kill analysis; format: functional; how it was run: as §1
Staphylococcus aureus [3] = assay: Antimicrobial activity against methicillin-sensitive Staphylococcus aureus ATCC 29213 planktonic cells by broth microdilution method; format: functional
How it was run: (§2)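 Planktonic MIC read in the MBEC system against cells shed from 24-h peg biofilms (grown in tryptic soy broth, 37°C, 150 rpm), after 24-h exposure to serially diluted drug in CAMHB without polysorbate 80. Ranges come from ≥3 independent experiments.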

Staphylococcus aureus [4] = assay: Antimicrobial activity against 4.6 X 10^6 CFU/peg methicillin-susceptible Staphylococcus aureus ATCC 29213 assessed as inhibition of biofilm formation after 24 hrs by serial dilution method
Staphylococcus aureus [5] = assay: Inhibition of cell division in stationary-phase methicillin-resistant Staphylococcus aureus ATCC 43300 assessed as absence of appearance of septal midline at 1 ug/ml by transmission electron microscopy; format: functional, organism-based
How it was run: (§3)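 Stationary-phase MRSA ATCC 43300 (5 × 10^7 CFU/ml) exposed for 3 h in nutrient-depleted CAMHB. Cells were fixed in 2.5% glutaraldehyde, post-fixed in 2% osmium tetroxide and en bloc stained with uranyl acetate. Samples were ethanol-dehydrated, embedded in LR White, thin-sectioned, and stained with uranyl acetate/lead citrate. Septa were viewed by TEM at 100 kV.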

Staphylococcus aureus [6] = assay: Bactericidal activity against methicillin-sensitive Staphylococcus aureus assessed as log reduction in bacterial load within 15 to 120 mins; format: functional
Staphylococcus aureus [7] = assay: Antimicrobial activity against vancomycin-resistant Staphylococcus aureus isolate VRS5 planktonic cells by broth microdilution method; format: functional; how it was run: as §2
Staphylococcus aureus [8] = assay: Antimicrobial activity against methicillin-resistant Staphylococcus aureus ATCC 33591 planktonic cells by broth microdilution method; format: functional; how it was run: as §2
Homo sapiens = assay: fCmin in human at 200 […]; format: ADME, organism-based; settings: in vivo
Staphylococcus aureus [9] = assay: Antimicrobial activity against stationary-phase methicillin-sensitive Staphylococcus aureus ATCC 29213 grown on nutrient-depleted CAMHB medium assessed as membrane permeability after 30 mins by propidium iodide staining-based fluorescence spectrophotometry; format: functional, organism-based
Staphylococcus aureus [10] = assay: Bactericidal activity against stationary-phase vancomycin-resistant Staphylococcus aureus isolate VRS5 grown on nutrient-depleted CAMHB medium assessed as log reduction in bacterial count at 4 ug/ml after 24 hrs by time kill analysis
Staphylococcus aureus [11] = assay: Bactericidal activity against exponential-phase methicillin-sensitive Staphylococcus aureus ATCC 29213 grown on nutrient-depleted CAMHB medium at 4 ug/ml after 24 hrs by time kill analysis; format: functional, organism-based
Staphylococcus aureus [12] = assay: Antimicrobial activity against exponential-phase methicillin-sensitive Staphylococcus aureus ATCC 29213 grown on nutrient-depleted CAMHB medium assessed as membrane permeability after 30 mins by propidium iodide staining-based fluorescence spectrophotometry; format: functional, organism-based
Staphylococcus aureus [13] = assay: Antimicrobial activity against 4.6 X 10^6 CFU/peg methicillin-susceptible Staphylococcus aureus ATCC 29213 planktonic cells by broth microdilution method
Staphylococcus aureus [14] = assay: Bactericidal activity against exponential-phase methicillin-sensitive Staphylococcus aureus ATCC 29213 assessed as log reduction in bacterial count at 4 ug/ml within 2 hrs by time kill analysis; format: functional
Staphylococcus aureus [15] = assay: Antimicrobial activity against methicillin-sensitive Staphylococcus aureus ATCC 29213 assessed as inhibition of biofilm formation after 24 hrs by serial dilution method; format: functional
How it was run: (§4)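 24-h biofilms grown on MBEC peg lids from 10^7 CFU/ml inocula in tryptic soy broth at 37°C, 150 rpm. After a saline wash, pegs were exposed for 24 h to serially diluted drug in CAMHB with no polysorbate 80. Pegs were washed, sonicated 5 min into CAMHB recovery plates and incubated 24 h; MBEC is the lowest sterilizing concentration. Ranges come from ≥3 independent experiments.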

Staphylococcus aureus [16] = assay: Bactericidal activity against stationary-phase methicillin-sensitive Staphylococcus aureus ATCC 29213 grown on nutrient-depleted CAMHB medium assessed as log reduction in bacterial count at 0.5 ug/ml after 24 hrs by time kill analysis; format: functional
Staphylococcus aureus [17] = assay: Bactericidal activity against stationary-phase methicillin-sensitive Staphylococcus aureus ATCC 29213 assessed as log reduction in bacterial count at 16 ug/ml within 2 hrs by time kill analysis; format: functional
How it was run: (§5)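 Short (2-h) time-kill of ATCC 29213 at OD600 0.005 (~10^6 CFU/ml) in 10 mM HEPES-Cl pH 7.5 with 50 μg/ml CaCl2. Exponential cells had 5 mM glucose and stationary cells none. Oritavancin was tested without polysorbate 80; viable counts were taken by serial dilution plating. Three repeats; one shown.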

Staphylococcus aureus [18] = assay: Antimicrobial activity against stationary-phase methicillin-sensitive Staphylococcus aureus ATCC 29213 grown on nutrient-depleted CAMHB medium assessed as membrane depolarization after 30 mins using DiSC3(5) dye based fluorescence spectrophotometry; format: functional, organism-based
Staphylococcus aureus [19] = assay: Bactericidal activity against exponential-phase methicillin-sensitive Staphylococcus aureus ATCC 29213 assessed as log reduction in bacterial count at 16 ug/ml within 15 mins by time kill analysis; format: functional; how it was run: as §5
Staphylococcus aureus [20] = assay: Antimicrobial activity against methicillin-resistant Staphylococcus aureus ATCC 33591 assessed as inhibition of biofilm formation after 24 hrs by serial dilution method; format: functional; how it was run: as §4
Staphylococcus aureus [21] = assay: Bactericidal activity against stationary-phase methicillin-sensitive Staphylococcus aureus ATCC 29213 assessed as log reduction in bacterial count at 4 ug/ml within 2 hrs by time kill analysis; format: functional
Staphylococcus aureus [22] = assay: Bactericidal activity against stationary-phase methicillin-resistant Staphylococcus aureus ATCC 33591 grown on nutrient-depleted CAMHB medium after 24 hrs by time kill analysis; format: functional, organism-based; how it was run: as §1
Staphylococcus aureus [23] = assay: Antimicrobial activity against methicillin-sensitive Staphylococcus aureus ATCC 29213 assessed as inhibition of bacterial biofilm formation after 1 hr by serial dilution method; format: functional
Staphylococcus aureus [24] = assay: Bactericidal activity against exponential-phase methicillin-sensitive Staphylococcus aureus ATCC 29213 grown on nutrient-depleted CAMHB medium at 0.5 ug/ml after 24 hrs by time kill analysis; format: functional, organism-based
Staphylococcus aureus [25] = assay: Bactericidal activity against exponential-phase methicillin-sensitive Staphylococcus aureus ATCC 29213 grown on nutrient-depleted CAMHB medium at 16 ug/ml after 24 hrs by time kill analysis; format: functional, organism-based
Staphylococcus aureus [26] = assay: Antimicrobial activity against exponential-phase methicillin-sensitive Staphylococcus aureus ATCC 29213 grown on nutrient-depleted CAMHB medium assessed as membrane depolarization after 30 mins using DiSC3(5) dye based fluorescence spectrophotometry; format: functional, organism-based
Staphylococcus aureus [27] = assay: Antimicrobial activity against exponential-phase methicillin-sensitive Staphylococcus aureus ATCC 29213 grown on nutrient-depleted CAMHB medium assessed as membrane permeability at 16 ug/ml after 30 mins by propidium iodide staining-based fluorescence spectrophotometry; format: functional, organism-based
How it was run: (§6)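 Cells prepared as for depolarization: exponential-phase ATCC 29213 in HEPES-CaCl2 buffer with 5 mM glucose, stationary-phase without glucose, final OD600 0.005. Stained with 5 μM Syto 9 plus 30 μM propidium iodide. Fluorescence (ex 485/em 535 nm) monitored for 30 min after drug addition, without polysorbate 80. Three repeats; one shown.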

Staphylococcus aureus [28] = assay: Antimicrobial activity against vancomycin-resistant Staphylococcus aureus isolate VRS5 assessed as inhibition of biofilm formation after 24 hrs by serial dilution method in presence of 0.002% polysorbate 80; format: functional
Staphylococcus aureus [29] = assay: Bactericidal activity against stationary-phase methicillin-sensitive Staphylococcus aureus ATCC 29213 grown on nutrient-depleted CAMHB medium at 16 ug/ml after 24 hrs by time kill analysis; format: functional, organism-based; how it was run: as §1
Staphylococcus aureus [30] = assay: Bactericidal activity against stationary-phase vancomycin-resistant Staphylococcus aureus isolate VRS5 grown on nutrient-depleted CAMHB medium 16 ug/ml after 24 hrs by time kill analysis; format: functional, organism-based; how it was run: as §1
Staphylococcus aureus [31] = assay: Antimicrobial activity against methicillin-resistant Staphylococcus aureus ATCC 33591 assessed as inhibition of biofilm formation after 24 hrs by serial dilution method in presence of 0.002% polysorbate 80; format: functional
Staphylococcus aureus [32] = assay: Antimicrobial activity against vancomycin-resistant Staphylococcus aureus isolate VRS5 planktonic cells by broth microdilution method in presence of 0.002% polysorbate 80; format: functional
Staphylococcus aureus [33] = assay: Antimicrobial activity against exponential-phase methicillin-sensitive Staphylococcus aureus ATCC 29213 grown on nutrient-depleted CAMHB medium assessed as membrane depolarization at 16 ug/ml after 30 mins using DiSC3(5) dye based fluorescence spectrophotometry; format: functional, organism-based
How it was run: (§7)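 MSSA ATCC 29213 exponential-phase cells (OD600 ≈0.25 subculture in CAMHB) or stationary-phase cells were washed in 10 mM HEPES-Cl pH 7.5 with 50 μg/ml CaCl2; buffer had 5 mM glucose for exponential cells and none for stationary cells. Cells were loaded with 1.5 μM DiSC3(5) for 30 min in the dark, then diluted to OD600 0.005. Drug was added without polysorbate 80 and fluorescence (ex 612/em 665 nm) followed in real time for 30 min. Three repeats; one shown.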

Staphylococcus aureus [34] = assay: Inhibition of cell division in stationary-phase methicillin-resistant Staphylococcus aureus ATCC 43300 assessed as absence of appearance of septal midline at 16 ug/ml by transmission electron microscopy; format: functional, organism-based; how it was run: as §3
Staphylococcus aureus [35] = assay: Antimicrobial activity against stationary-phase methicillin-sensitive Staphylococcus aureus ATCC 29213 grown on nutrient-depleted CAMHB medium assessed as membrane permeability at 16 ug/ml after 30 mins by propidium iodide staining-based fluorescence spectrophotometry; format: functional, organism-based; how it was run: as §6
Staphylococcus aureus [36] = assay: Antimicrobial activity against methicillin-sensitive Staphylococcus aureus ATCC 29213 assessed as inhibition of biofilm formation after 24 hrs by serial dilution method in presence of 0.002% polysorbate 80; format: functional
Staphylococcus aureus [37] = assay: Bactericidal activity against stationary-phase methicillin-sensitive Staphylococcus aureus ATCC 29213 grown on nutrient-depleted CAMHB medium at 4 ug/ml after 24 hrs by time kill analysis; format: functional, organism-based; how it was run: as §1
Staphylococcus aureus [38] = assay: Antimicrobial activity against stationary-phase methicillin-sensitive Staphylococcus aureus ATCC 29213 grown on nutrient-depleted CAMHB medium assessed as membrane depolarization at 16 ug/ml after 30 mins using DiSC3(5) dye based fluorescence spectrophotometry; format: functional, organism-based; how it was run: as §7

## CN[C@H](CC(C)C)C(=O)N[C@H]1C(=O)N[C@@H](CC(N)=O)C(=O)N[C@H]2C(=O)N[C@H]3C(=O)N[C@H](C(=O)N[C@H](C(=O)O)c4cc(O)cc(O)c4-c4cc3ccc4O)[C@H](O[C@H]3C[C@](C)(N)[C@@H](O)[C@H](C)O3)c3ccc(c(Cl)c3)Oc3cc2cc(c3O[C@@H]2O[C@H](CO)[C@@H](O)[C@H](O)[C@H]2O[C@H]2C[C@](C)(NCc3ccc(-c4ccc(Cl)cc4)cc3)[C@@H](O)[C@H](C)O2)Oc2ccc(cc2Cl)[C@H]1O [ORITAVANCIN]
Staphylococcus aureus [1]
  Activity: Dose-dependent effect
Staphylococcus aureus [2]
  fold change (FC): 0.4
Staphylococcus aureus [3]
  MIC: 2 µg/mL (≈ 1.12 µM)
Staphylococcus aureus [4]
  MBEC: 8 µg/mL
Staphylococcus aureus [5]
  inhibition: Active
Staphylococcus aureus [6]
  FC: >=3
Staphylococcus aureus [7]
  MIC: 2 µg/mL (≈ 1.12 µM)
Staphylococcus aureus [8]
  MIC: 0.5 µg/mL (≈ 0.279 µM)
Homo sapiens
  fCmin: 0.5 µg/mL
Staphylococcus aureus [9]
  Activity: Dose-dependent effect
Staphylococcus aureus [10]
  FC: 2.2
Staphylococcus aureus [11]
  Activity: Active
Staphylococcus aureus [12]
  Activity: Dose-dependent effect
Staphylococcus aureus [13]
  MIC: 4 µg/mL (≈ 2.23 µM)
Staphylococcus aureus [14]
  FC: 2.9
Staphylococcus aureus [15]
  MBEC: 2 µg/mL
Staphylococcus aureus [16]
  FC: 2.9
Staphylococcus aureus [17]
  FC: 1.5
Staphylococcus aureus [18]
  Activity: Dose-dependent effect
Staphylococcus aureus [19]
  FC: 3.2
Staphylococcus aureus [20]
  MBEC: 0.5 µg/mL
Staphylococcus aureus [21]
  FC: 0.9
Staphylococcus aureus [22]
  Activity: Dose-dependent effect
Staphylococcus aureus [23]
  MBEC: 4 µg/mL
Staphylococcus aureus [24]
  Activity: Active
Staphylococcus aureus [25]
  Activity: Active
Staphylococcus aureus [26]
  Activity: Dose-dependent effect

## CN[C@H](CC(C)C)C(=O)N[C@H]1C(=O)N[C@@H](CC(N)=O)C(=O)N[C@H]2C(=O)N[C@H]3C(=O)N[C@H](C(=O)N[C@H](C(=O)O)c4cc(O)cc(O)c4-c4cc3ccc4O)[C@H](O)c3ccc(c(Cl)c3)Oc3cc2cc(c3O[C@@H]2O[C@H](CO)[C@@H](O)[C@H](O)[C@H]2O[C@H]2C[C@](C)(N)[C@H](O)[C@H](C)O2)Oc2ccc(cc2Cl)[C@H]1O [VANCOMYCIN]
Staphylococcus aureus [27]
  Activity: inactive
Staphylococcus aureus [28]
  MBEC: >128 µg/mL
Staphylococcus aureus [4]
  MBEC: >128 µg/mL
Staphylococcus aureus [29]
  Activity: inactive
Staphylococcus aureus [30]
  Activity: inactive
Staphylococcus aureus [31]
  MBEC: >=128 ug ml-1
Staphylococcus aureus [32]
  MIC: > 128 µg/mL
Staphylococcus aureus [11]
  Activity: Active
Staphylococcus aureus [33]
  Activity: inactive
Staphylococcus aureus [17]
  Activity: inactive
Staphylococcus aureus [19]
  Activity: inactive
Staphylococcus aureus [34]
  inhibition: inactive
Staphylococcus aureus [35]
  Activity: inactive
Staphylococcus aureus [36]
  MBEC: >128 µg/mL
Staphylococcus aureus [24]
  Activity: Active
Staphylococcus aureus [37]
  Activity: inactive
Staphylococcus aureus [25]
  Activity: Active
Staphylococcus aureus [38]
  Activity: inactive
